From ChEMBL document CHEMBL3112507 (Bioorg Med Chem, 2014)
Active and inactive are the calls of the source. The calls are words filed in the database; no cut-off is given here.

How the values were obtained:
[1] = target: T1, Prostaglandin G/H synthase 2 (Homo sapiens) (UniProt P35354); assay: Inhibition of COX2 (unknown origin) by EIA
T1 sequence (whole entry): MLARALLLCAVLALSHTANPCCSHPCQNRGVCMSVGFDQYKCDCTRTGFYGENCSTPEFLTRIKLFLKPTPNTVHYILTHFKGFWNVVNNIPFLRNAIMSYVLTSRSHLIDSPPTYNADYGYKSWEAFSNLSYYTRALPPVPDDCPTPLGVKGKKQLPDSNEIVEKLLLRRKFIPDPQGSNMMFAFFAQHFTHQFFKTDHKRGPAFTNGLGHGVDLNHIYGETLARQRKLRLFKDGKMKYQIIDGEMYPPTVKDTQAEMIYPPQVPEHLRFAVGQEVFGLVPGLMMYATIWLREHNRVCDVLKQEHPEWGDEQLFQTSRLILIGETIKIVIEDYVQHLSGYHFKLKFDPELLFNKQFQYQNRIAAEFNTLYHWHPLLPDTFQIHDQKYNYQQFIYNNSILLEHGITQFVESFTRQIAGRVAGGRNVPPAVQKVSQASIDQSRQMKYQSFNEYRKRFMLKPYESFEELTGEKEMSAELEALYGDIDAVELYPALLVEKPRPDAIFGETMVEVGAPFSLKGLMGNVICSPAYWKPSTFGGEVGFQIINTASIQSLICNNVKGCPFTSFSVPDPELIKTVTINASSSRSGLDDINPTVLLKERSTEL

[2] = target: T2, Polyunsaturated fatty acid 5-lipoxygenase (Homo sapiens) (UniProt P09917); assay: Inhibition of 5-LOX (unknown origin) using arachidonic acid as substrate at 1 uM after 5 mins by EIA
T2 sequence (whole entry): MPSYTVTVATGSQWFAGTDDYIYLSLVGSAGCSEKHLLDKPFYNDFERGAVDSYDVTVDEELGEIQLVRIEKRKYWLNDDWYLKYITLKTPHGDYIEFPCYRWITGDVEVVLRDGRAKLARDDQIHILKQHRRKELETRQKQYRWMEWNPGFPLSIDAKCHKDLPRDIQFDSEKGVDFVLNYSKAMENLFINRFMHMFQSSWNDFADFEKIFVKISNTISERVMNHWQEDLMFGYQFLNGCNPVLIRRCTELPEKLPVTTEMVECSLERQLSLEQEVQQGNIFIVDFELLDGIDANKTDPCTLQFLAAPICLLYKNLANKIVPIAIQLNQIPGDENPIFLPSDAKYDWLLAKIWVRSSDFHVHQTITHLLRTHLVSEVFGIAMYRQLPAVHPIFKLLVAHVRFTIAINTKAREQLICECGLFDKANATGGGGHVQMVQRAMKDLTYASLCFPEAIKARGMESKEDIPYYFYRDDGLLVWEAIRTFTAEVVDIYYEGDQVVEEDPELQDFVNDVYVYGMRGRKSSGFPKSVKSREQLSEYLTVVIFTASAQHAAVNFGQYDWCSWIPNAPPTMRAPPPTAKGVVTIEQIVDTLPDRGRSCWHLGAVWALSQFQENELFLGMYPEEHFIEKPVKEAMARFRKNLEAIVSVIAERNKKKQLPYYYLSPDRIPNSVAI
In short: (§1)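 Test compounds dissolved in DMSO at 0.01, 0.1, 1, 10 and 100 µM. Each was added to 5-LOX enzyme in assay buffer, and the reaction was started with arachidonic acid substrate. Plates were shaken 5 min, chromogen was added, shaken 5 min more, then read at 490 nm. Blanks were buffer plus AA; positive controls were enzyme plus AA. Run in duplicate, means with deviation <5% used. Percent inhibition was calculated from lipoxygenase activity; IC50 derived from the concentration series.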

[3] = target: Phospholipase A2 (Homo sapiens) (UniProt P04054); assay: Inhibition of PLA2 (unknown origin) by Ellman's method
[4] = target: T3, Polyunsaturated fatty acid 5-lipoxygenase (Homo sapiens, UniProt P09917); assay: Inhibition of 5-LOX (unknown origin) using arachidonic acid as substrate after 5 mins by EIA; in short: as §1
T3 sequence (P09917 whole entry): T2 sequence (whole entry)

[5] = target: T2, Polyunsaturated fatty acid 5-lipoxygenase (Homo sapiens); assay: Inhibition of 5-LOX (unknown origin) using arachidonic acid as substrate at 0.01 uM after 5 mins by EIA; in short: as §1
[6] = target: T2, Polyunsaturated fatty acid 5-lipoxygenase (Homo sapiens); assay: Inhibition of 5-LOX (unknown origin) using arachidonic acid as substrate at 0.1 uM after 5 mins by EIA; in short: as §1
[7] = target: Prostaglandin G/H synthase 1 (Homo sapiens) (UniProt P23219); assay: Inhibition of COX1 (unknown origin) by EIA
[8] = target: T2, Polyunsaturated fatty acid 5-lipoxygenase (Homo sapiens); assay: (§2) Inhibition of 5-LOX (unknown origin) by UV-Vis spectrophotometry
In short: (§3)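 UV–visible spectral titration of the compounds with 5-LOX. Association constant Ka was obtained from 1/(Af−Aobs) = 1/(Af−Afc) + 1/(Ka[Af−Afc][L]). Ki was calculated as IC50/(1+[L]/Kd) using IC50 values from the enzyme immunoassay.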

[9] = target: T3, Polyunsaturated fatty acid 5-lipoxygenase; assay: as §2; in short: as §3
[10] = target: T2, Polyunsaturated fatty acid 5-lipoxygenase (Homo sapiens); assay: Inhibition of 5-LOX (unknown origin) using arachidonic acid as substrate at 10 uM after 5 mins by EIA; in short: as §1
[11] = target: T2, Polyunsaturated fatty acid 5-lipoxygenase (Homo sapiens); assay: Inhibition of 5-LOX (unknown origin) using arachidonic acid as substrate at 100 uM after 5 mins by EIA; in short: as §1
HeLa = assay: Cytotoxicity against human HeLa cells assessed as cell viability at […] after 15 to 45 hrs by MTT assay; type: cell-based
[12] = target: T3, Polyunsaturated fatty acid 5-lipoxygenase; assay: Inhibition of 5-LOX (unknown origin) using arachidonic acid as substrate after 5 mins by EIA in presence of pig liver esterase
In short: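 Same 5-LOX colorimetric immunoassay kit procedure (compounds at 0.01–100 µM in DMSO, AA substrate, chromogen, 490 nm, duplicates). Ester compounds were first treated with pig liver esterase, extracted per a reported procedure, before addition to the 5-LOX enzyme.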

[13] = Octanol-water partition coefficient, log P of the compound; type: physicochemical

Phospholipase A2 (Homo sapiens), sequence (P04054 23-148 limits assumed): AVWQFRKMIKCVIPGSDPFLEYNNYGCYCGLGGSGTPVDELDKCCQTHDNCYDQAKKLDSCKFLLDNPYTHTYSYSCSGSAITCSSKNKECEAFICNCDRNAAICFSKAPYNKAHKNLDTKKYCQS
Prostaglandin G/H synthase 1 (Homo sapiens), sequence (P23219 whole entry): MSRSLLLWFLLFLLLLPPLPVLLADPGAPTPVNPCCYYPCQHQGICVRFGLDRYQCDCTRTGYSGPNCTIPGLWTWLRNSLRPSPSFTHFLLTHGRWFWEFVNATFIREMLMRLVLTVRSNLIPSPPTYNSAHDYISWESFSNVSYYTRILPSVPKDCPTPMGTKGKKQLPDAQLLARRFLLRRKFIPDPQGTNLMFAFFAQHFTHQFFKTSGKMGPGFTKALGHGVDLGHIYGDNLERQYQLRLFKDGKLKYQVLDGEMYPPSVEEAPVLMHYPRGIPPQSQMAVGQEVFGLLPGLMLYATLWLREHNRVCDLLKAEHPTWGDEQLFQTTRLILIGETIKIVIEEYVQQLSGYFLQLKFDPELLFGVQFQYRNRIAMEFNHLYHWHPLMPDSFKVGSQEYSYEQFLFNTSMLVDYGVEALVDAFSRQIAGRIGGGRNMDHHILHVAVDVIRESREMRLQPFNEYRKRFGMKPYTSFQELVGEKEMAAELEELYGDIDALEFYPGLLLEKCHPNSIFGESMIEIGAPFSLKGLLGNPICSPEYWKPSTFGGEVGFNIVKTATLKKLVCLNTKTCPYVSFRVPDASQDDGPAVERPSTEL

Cc1ccc(S(=O)(=O)n2cc(C(=O)C(=O)N[C@H](Cc3cnc[nH]3)C(=O)O)c3ccccc32)cc1
inhibition [1]: inactive | inhibition [2]: 48.7% | inhibition [3]: inactive | IC50 [4]: 2.8 µM | inhibition [5]: 20% | inhibition [6]: 28.5% | inhibition [7]: inactive | Ka [8]: 3.7 ×10⁴ /M | Ki [9]: 2.53 µM | inhibition [10]: 55.5% | inhibition [11]: 64.7%

CC(C)(C)Sc1c(CC(C)(C)C(=O)O)n(Cc2ccc(Cl)cc2)c2ccc(OCc3ccc4ccccc4n3)cc12 [QUIFLAPON]
IC50 [4]: 0.0016 µM

COC(=O)CNC(=O)C(=O)c1cn(S(=O)(=O)c2ccc(C)cc2)c2ccccc12
inhibition [1]: inactive | inhibition [2]: 67.7% | Activity (HeLa): Non-toxic | inhibition [3]: inactive | IC50 [4]: 0.0097 µM | inhibition [5]: 50% | inhibition [6]: 51.5% | inhibition [7]: inactive | IC50 [12]: 0.008 µM | Ka [8]: 2.32 ×10⁶ /M | Ki [9]: 0.0095 µM | inhibition [10]: 85% | logP [13]: 2.21 | inhibition [11]: 98%

COC(=O)CNC(=O)C(=O)c1c[nH]c2ccccc12
inhibition [1]: inactive | inhibition [2]: 47.8% | inhibition [3]: inactive | IC50 [4]: 3.5 µM | inhibition [5]: 40% | inhibition [6]: 46.2% | inhibition [7]: inactive | inhibition [10]: 55.5% | inhibition [11]: 70%

Cc1ccc(S(=O)(=O)n2cc(C(=O)C(=O)N3CCC[C@@H]3C(=O)O)c3ccccc32)cc1
inhibition [1]: inactive | inhibition [2]: 53.5% | inhibition [3]: inactive | IC50 [4]: 0.6 µM | inhibition [5]: 27.3% | inhibition [6]: 45% | inhibition [7]: inactive | Ka [8]: 2.6 ×10⁵ /M | Ki [9]: 0.51 µM | inhibition [10]: 68.8% | inhibition [11]: 74.3%

COC(=O)[C@@H](Cc1c[nH]c2ccccc12)NC(=O)C(=O)c1cn(S(=O)(=O)c2ccc(C)cc2)c2ccccc12
inhibition [1]: inactive | inhibition [2]: 62.7% | inhibition [3]: inactive | IC50 [4]: 0.052 µM | inhibition [5]: 45.5% | inhibition [6]: 55.3% | inhibition [7]: inactive | IC50 [12]: 0.014 µM | Ka [8]: 6.67 ×10⁵ /M | Ki [9]: 0.037 µM | inhibition [10]: 75.5% | logP [13]: 2.34 | inhibition [11]: 80.4%

Cc1ccc(S(=O)(=O)n2cc(C(=O)C(=O)N[C@H](CCC(=O)O)C(=O)O)c3ccccc32)cc1
inhibition [1]: inactive | inhibition [2]: 59.5% | inhibition [3]: inactive | IC50 [4]: 0.097 µM | inhibition [5]: 42% | inhibition [6]: 50.5% | inhibition [7]: inactive | Ka [8]: 1.1 ×10⁵ /M | Ki [9]: 0.095 µM | inhibition [10]: 87.6% | inhibition [11]: 90.6%

COC(=O)[C@H]1CCCN1C(=O)C(=O)c1c[nH]c2ccccc12
inhibition [1]: inactive | inhibition [2]: 40.2% | inhibition [3]: inactive | IC50 [4]: 5.46 µM | inhibition [5]: 22.5% | inhibition [6]: 25.5% | inhibition [7]: inactive | inhibition [10]: 59.8% | inhibition [11]: 60.6%
